Source: ChEMBL document CHEMBL1811838, “Antimalarial activity of natural and synthetic prodiginines” (J Med Chem, 2011)

Assays:
[1] = Toxicity in C57BL/6J mouse splenic lymphocytes after 72 hrs by Alamar blue Assay; format: cell-based; conditions: splenic lymphocyte
How it was run: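 Splenic lymphocytes from C57BL/6J mice washed, then stimulated with 1 μg/mL concanavalin A in RPMI/10% FBS with 50 μM β-mercaptoethanol. Seeded at 2 × 10^5 cells/well with serially diluted compound for 72 h at 37 °C, 5% CO2. Resazurin added (final 10 μM) for another 24 h; fluorescence read at ex 560/em 590 nm.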

[2] = system: Plasmodium falciparum; assay: Antimalarial activity multidrug-resistant Plasmodium falciparum Dd2 after 72 hrs by SYBR Green I based fluorescence assay; format: functional, organism-based; conditions: Dd2, 72 h
How it was run: (§1)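 P. falciparum (D6 pansensitive; Dd2 MDR) cultured under standard conditions and grown 72 h with varying compound concentrations, chloroquine positive control or no drug, each condition in quadruplicate. Growth measured by SYBR Green I fluorescence with minor modifications; IC50 = concentration inhibiting growth by 50%.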

[3] = system: Plasmodium falciparum; assay: Antimalarial activity Plasmodium falciparum D6 after 72 hrs by SYBR Green I based fluorescence assay; format: functional, organism-based; conditions: D6, 72 h; how it was run: as §1

**Q.** With `CCc1cc(Cc2ccc(Cl)cc2)c(/C=C2\N=C(c3ccc[nH]3)C=C2OC)[nH]1` as the molecule, how does the IC50 [1] read?
**A.** Its IC50 is under 125 nM.

**Q.** What about the IC50 [2] of the same molecule?
**A.** Its IC50 is 6.2 nM.

**Q.** Which IC50 [3] does the source give for `CCCCCCCCc1ccc(/C=C2\N=C(c3ccc[nH]3)C=C2OC)[nH]1` here?
**A.** Its IC50 is 80 nM.

**Q.** And the IC50 [1]?
**A.** Its IC50 is under 125 nM.

**Q.** What about the IC50 [2] of the same molecule?
**A.** The IC50 was 130 nM.

**Q.** Which IC50 [3] does the source give for `CCCCCCCCc1cc(CCCCCC)[nH]c1/C=C1\N=C(c2ccc[nH]2)C=C1OC` here?
**A.** The IC50 was 4.9 nM.

**Q.** And the IC50 [1]?
**A.** Its IC50 is under 125 nM.

**Q.** What about the IC50 [2] of the same molecule?
**A.** The IC50 was 2 nM.

**Q.** Which IC50 [3] does the source give for `COC1=CC(c2ccc[nH]2)=N/C1=C\c1ccc(CCCCCCCCCCCN)[nH]1` here?
**A.** Its IC50 is 1700 nM.

**Q.** For `CCCCCCCCCCCC1=N/C(=C\c2[nH]c(-c3ccc[nH]3)cc2OC)C=C1` [UNDECYLPRODIGININE], which IC50 [3] is on record?
**A.** The IC50 was 7.7 nM.

**Q.** For `CCCCCCCCCCCc1ccc(/C=C2\N=C(c3ccco3)C=C2OC)[nH]1`, which IC50 [3] is on record?
**A.** Its IC50 is 2920 nM.

**Q.** What about the IC50 [1] of the same molecule?
**A.** The IC50 was 980 nM.

**Q.** And the IC50 [2]?
**A.** The IC50 was 3810 nM.

**Q.** What does the source list for `CCCCCCc1cc(Cc2ccc(Br)cc2)c(/C=C2\N=C(c3ccc[nH]3)C=C2OC)[nH]1`?
**A.** IC50 [1]: < 125 nM; IC50 [2]: 2.8 nM

**Q.** What does the source list for `COC1=CC(c2ccc[nH]2)=N/C1=C\c1[nH]c(Cc2ccccc2Cl)cc1Cc1ccccc1Cl`?
**A.** IC50 [3]: 3.6 nM; IC50 [1]: < 125 nM; IC50 [2]: 4.9 nM

**Q.** Which IC50 [3] does the source give for `COC1=CC(c2ccc[nH]2)=N/C1=C\c1[nH]c(Cc2ccc(Br)cc2)cc1Cc1ccc(Br)cc1` here?
**A.** Its IC50 is 14 nM.

**Q.** What about the IC50 [1] of the same molecule?
**A.** The IC50 was under 125 nM.

**Q.** And the IC50 [2]?
**A.** Its IC50 is 11 nM.

**Q.** Which IC50 [3] does the source give for `COC1=CC(c2ccc[nH]2)=N/C1=C\c1[nH]ccc1Cc1ccc(Br)cc1` here?
**A.** The IC50 was 90 nM.

**Q.** What about the IC50 [1] of the same molecule?
**A.** The IC50 was under 125 nM.

**Q.** And the IC50 [2]?
**A.** Its IC50 is 108 nM.

**Q.** For `CCCCCCCCc1cc[nH]c1/C=C1\N=C(c2ccc[nH]2)C=C1OC`, which IC50 [3] is on record?
**A.** The IC50 was 4.6 nM.

**Q.** What about the IC50 [1] of the same molecule?
**A.** The IC50 was under 125 nM.

**Q.** And the IC50 [2]?
**A.** The IC50 was 1.8 nM.

**Q.** Which results are given for `COC1=CC(c2ccc[nH]2)=N/C1=C\c1[nH]c(Cc2c(F)cccc2F)cc1Cc1c(F)cccc1F`?
**A.** IC50 [3]: 14.7 nM; IC50 [1]: < 125 nM; IC50 [2]: 18.3 nM

**Q.** What does the source list for `CCCCCCCCCCCC1=N/C(=C\c2[nH]c(-c3ccccc3)cc2OC)C=C1`?
**A.** IC50 [3]: 10500 nM; IC50 [1]: 3580 nM; IC50 [2]: 15800 nM

**Q.** Which results are given for `CCCCCCc1ccc(/C=C2\N=C(c3ccc[nH]3)C=C2OC)[nH]1`?
**A.** IC50 [3]: 375 nM; IC50 [1]: < 125 nM; IC50 [2]: 450 nM

**Q.** What does the source list for `CCCCCCCCc1cc(CCCCCCC)[nH]c1/C=C1\N=C(c2ccc[nH]2)C=C1OC`?
**A.** IC50 [3]: 6.2 nM; IC50 [1]: 3910 nM; IC50 [2]: 2.9 nM

**Q.** For `COC1=CC(c2ccc[nH]2)=N/C1=C\c1[nH]ccc1Cc1ccccc1`, which IC50 [1] is on record?
**A.** The IC50 was under 125 nM.

**Q.** And the IC50 [2]?
**A.** Its IC50 is 86 nM.

**Q.** What does the source list for `CCCCCCCCc1cc(CCCCCCCC)c(/C=C2\N=C(c3ccc[nH]3)C=C2OC)[nH]1`?
**A.** IC50 [3]: 92 nM; IC50 [1]: 31200 nM; IC50 [2]: 129 nM

**Q.** What does the source list for `CCCCCCCCCCCc1ccc(/C=C2\N=C(c3cccs3)C=C2OC)[nH]1`?
**A.** IC50 [3]: 5940 nM; IC50 [1]: 2120 nM; IC50 [2]: 7770 nM

**Q.** With `CCCCCCCCCCCC1=N/C(=C\c2[nH]c(-c3cc4ccccc4[nH]3)cc2OC)C=C1` as the molecule, how does the IC50 [3] read?
**A.** Its IC50 is 4060 nM.

**Q.** What about the IC50 [1] of the same molecule?
**A.** Its IC50 is 3410 nM.

**Q.** What about the IC50 [2] of the same molecule?
**A.** The IC50 was 6150 nM.

**Q.** Which IC50 [3] does the source give for `COC1=CC(c2ccc[nH]2)=N/C1=C\c1[nH]c(Cc2ccc(Br)cc2)cc1Cc1ccc(Cl)cc1` here?
**A.** Its IC50 is 8.3 nM.

**Q.** And the IC50 [1]?
**A.** Its IC50 is under 125 nM.

**Q.** And the IC50 [2]?
**A.** The IC50 was 7.7 nM.

**Q.** With `COC1=CC(c2cccs2)=N/C1=C\c1[nH]c(C)cc1C` as the molecule, how does the IC50 [3] read?
**A.** Its IC50 is over 25000 nM.

**Q.** What about the IC50 [1] of the same molecule?
**A.** Its IC50 is 3530 nM.

**Q.** And the IC50 [2]?
**A.** The IC50 was over 25000 nM.

**Q.** With `COC1=CC(c2ccc[nH]2)=N/C1=C\c1[nH]c(C)cc1C` as the molecule, how does the IC50 [3] read?
**A.** Its IC50 is 8900 nM.

**Q.** What about the IC50 [1] of the same molecule?
**A.** The IC50 was under 125 nM.

**Q.** And the IC50 [2]?
**A.** The IC50 was 8130 nM.

**Q.** Which IC50 [3] does the source give for `CCCCC1CCCCCCc2cc1c(/C=C1\N=C(c3ccc[nH]3)C=C1OC)[nH]2` (stereo not drawn) [STREPTORUBIN B] here?
**A.** The IC50 was 7.8 nM.

**Q.** Which results are given for `COC1=CC(c2ccccc2)=N/C1=C\c1[nH]c(C)cc1C`?
**A.** IC50 [3]: 19400 nM; IC50 [1]: 7950 nM; IC50 [2]: 13600 nM

**Q.** For `COC1=CC(c2ccc[nH]2)=N/C1=C\c1[nH]c(Cc2ccc(Cl)cc2)cc1CCC1CCCCC1`, which IC50 [3] is on record?
**A.** Its IC50 is 3.9 nM.

**Q.** And the IC50 [1]?
**A.** Its IC50 is 1010 nM.

**Q.** And the IC50 [2]?
**A.** The IC50 was 2.9 nM.

**Q.** Which IC50 [3] does the source give for `CCCCCCc1cc(CCCCCC)c(/C=C2\N=C(c3ccc[nH]3)C=C2OC)[nH]1` here?
**A.** Its IC50 is 1.7 nM.

**Q.** What about the IC50 [1] of the same molecule?
**A.** The IC50 was under 125 nM.

**Q.** What about the IC50 [2] of the same molecule?
**A.** The IC50 was 1.1 nM.

**Q.** Which IC50 [3] does the source give for `COC1=CC(c2ccco2)=N/C1=C\c1[nH]c(C)cc1C` here?
**A.** Its IC50 is over 25000 nM.

**Q.** What about the IC50 [1] of the same molecule?
**A.** The IC50 was 3890 nM.

**Q.** What about the IC50 [2] of the same molecule?
**A.** Its IC50 is over 25000 nM.

**Q.** Which IC50 [3] does the source give for `COC(=O)CCCc1cc[nH]c1/C=C1\N=C(c2ccc[nH]2)C=C1OC` here?
**A.** The IC50 was 4500 nM.
